G6PDH counter: L. mesenteroides G6PDH inhibition counter-screen | Purified L. mesenteroides G6PDH, diaphorase/resazurin coupled fluorescence, 45 min | inhibition, % at 5 µM | 200,000 tested, 0.12% active | AID 1020
Diaphorase inh: diaphorase inhibition or chemical oxidation counter-screen; inhibition, % at 20 µM; diaphorase resazurin-to-resorufin fluorescence, NADH, 16 min; bacterial (C. kluyveri) enzyme, not human; 190,000 tested, 0.69% active;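 active = primary screen inhibition at 20 µM above a set limit, cut at about 50% in these data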;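 also: plate controls were DMSO with full reaction for no effect and wells lacking NADH for full effect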
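Detection: fluorescence of resorufin formed from resazurin, Ex 544/Em 590 nm; test system: Clostridium kluyveri diaphorase enzyme; amount: 0.14 U/mL diaphorase, enzyme working solution; times: 16-min room-temperature incubation before reading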
Diaph act CS: activates diaphorase or chemically reduces, flagging diaphorase assay artifacts | activation factor at 20 µM | 190,000 tested, 0.005% active | Diaphorase/resazurin coupled assay, resorufin fluorescence, 16 min; hits give high values; 1 = vehicle wells, 0 = NADH-free wells | AID 1229;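 active = diaphorase activity raised at least twofold by the compound at 20 µM; inactive = activation factor below 2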
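Material: Purified diaphorase enzyme from Clostridium kluyveri | Buffer or medium: 50 mM HEPES pH 7.4 with 4.542 mM MgCl2, 0.005% Tween 20 | Times: 16 min enzyme reaction, ambient temperature | Signal: Red resorufin fluorescence at 544/590 nm excitation/emission | Measure: Increased resorufin signal from activators or reducing compounds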
WT yeast gro inh: growth inhibition of WT yeast, mitochondrial fusion screen; mitochondrial fusion phenotypic screen, WT strain; inhibition, % at 10 µM; 190,000 tested, 2.1% active; AID 1362; in the data active = inhibition above about 58%; tested in S. cerevisiae
L major viab: Leishmania major promastigote growth inhibition; AID 1063; inhibition, % at 10 µM; Leishmania major promastigotes, resazurin fluorescence viability; 200,000 tested, 9% active;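 also: promastigotes grown with compound for 44 hours at 28 °C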
An asterisk follows results filed as active. Compounds with a hit are over-represented: about 11% of the library has one in this group of screens. Rule as the data show it, unless noted: active = inhibition above about 50%; inactive = the rest.

SMILES	G6PDH counter	Diaphorase inh	Diaph act CS	WT yeast gro inh	L major viab
CCn1c(=O)c(C(=O)CN2CCN(S(=O)(=O)c3ccccc3)CC2)c(N)n(Cc2ccccc2)c1=O	2	10	0.9	-18	22
CCOc1cc(C2CC(=O)N3CN(C4CCCCC4)CSC3=C2C#N)ccc1O (stereo not drawn)	-26	58*	0.4	-4	7
COc1ccccc1CNC(=O)COC(=O)c1ccc(Cl)c(N)c1	-2	16	0.8	-20	-7
COC(=O)c1ccc(COc2cccc(C)c2C)cc1	-2	7	0.9	-5	-5
Cc1cc(C)cc(NC(=O)Cc2ccc(-n3cccc3)cc2)c1	-1	5	0.9	27	17
CCc1nc(C)cn1S(=O)(=O)c1cc(F)ccc1OC	17	2	1	-7	-5
COc1ccc(Br)cc1CN1CCCC(C(=O)N2CCCCC2)C1 (stereo not drawn)	2	10	0.9	-5	0
CCN(CC)S(=O)(=O)c1cc(NC(=O)C(C)OC(=O)c2[nH]c(C)c(C(C)=O)c2C)ccc1C (stereo not drawn)	24	26	0.7	2	95*
CNC(=S)N(Cc1cc2cc(OC)c(OC)cc2[nH]c1=O)C1CCCC1	14	-12	1.1	-9	-4
CCS(=O)(=O)C(=C(Nc1ccc(OC)cc1)Nc1ccc(OC)cc1)S(=O)(=O)CC	1	12	0.9	-8	1
CCOc1ccc(NC(=S)N(CCc2c(C)[nH]c3ccc(C)cc23)Cc2ccncc2)cc1	17	22	0.8	29	70*
O=C1CCCC2=C1C(c1cccs1)n1nc(SCc3ccccc3F)nc1N2 (stereo not drawn)	4	24	0.8	-3	91*
Cc1cccc(C)c1OCC(O)CN (stereo not drawn)	5	13	0.9	10	7
CCc1ccc(NC(=O)N(C2CCCCC2)C(C)c2cccnc2)cc1 (stereo not drawn)	0	14	0.9	3	90*
COCCCNC(=S)NNC(=O)c1csc2ccccc12	12	0	1	-3	-4
Cc1cc(C)c(NC(=O)COc2ccccc2C(=O)Nc2ccc3c(c2)oc2ccccc23)c(C)c1	2	3	1	7	12
COc1ccc2nc(NC(=O)C3CCN(S(=O)(=O)c4cccs4)CC3)sc2c1	5	26	0.7	22	43
O=C(N/N=C/c1ccccc1)c1ccc(CN2C(=O)c3cccc4cccc2c34)cc1	-1	20	0.8	-9	11
CCC(CC)C(=O)c1c[nH]c(C(=O)NCc2ccco2)c1	16	18	0.8	61*	-5
Cc1ccccc1CNC(=O)CCc1ccccc1	16	9	0.9	-15	-4
O=C(Nc1cccnc1)c1ccc(Cl)c(S(=O)(=O)N2CCc3ccccc32)c1	1	12	0.9	60*	59*
O=C1CCC/C1=c1\s/c(=C\c2cccnc2)c(=O)n1-c1ccccc1	3	9	0.9	3	55*
O=C(CN1CCN(c2ccccc2)CC1)Nc1ccc(Oc2ccccc2)cc1	9	10	0.9	60*	-1
O=C(CSc1n[nH]c(-c2ccccc2O)n1)N1CCCc2ccccc21	8	21	0.8	11	75*
CCOC(=O)N1CCN(CCC(=O)Nc2ccc(C)cc2)CC1	12	12	0.9	-10	-7
SMILES	G6PDH counter	Diaphorase inh	Diaph act CS	WT yeast gro inh	L major viab
Cn1c(-c2ccc3c(c2)OCO3)cnc1NCc1ccccc1Cl	9	1	1	15	96*
Cc1ccc(CNc2ccc3c(c2)ncn3C)cc1	-3	17	0.8	-6	60*
Cc1cc(Cl)c2ccccc2n1	1	6	0.9	-24	-5
COc1ccc(Nc2nc3c(C)cccn3c(=O)c2C=NCc2ccccc2)cc1	-5	-13	1.1	11	63*
COc1ccc(C(=O)CSc2nnc(-c3cc4ccccc4cc3O)n2Cc2ccco2)cc1	8	9	0.9	24	69*
COC(=O)c1ccc(OCCCCN2CC(C)OC(C)C2)cc1 (stereo not drawn)	14	-23	1.2	10	96*
Cc1ccc2c(c1)c1c3n2CCCNC3CCC1 (stereo not drawn)	8	-6	1.1	-5	8
Cc1ccc(S(=O)(=O)c2c(C)nn(-c3ccccc3)c2OC(=O)c2ccco2)cc1	16	12	0.9	-3	-9
CCS(=O)(=O)C(=C1NCCO1)S(=O)(=O)CC	-14	14	0.9	0	-6
Cc1ccc(OCCn2nc3ccccc3n2)c(C)c1	-12	12	0.9	2	5
CC(NC(=O)c1ccc(Br)cc1)c1ccc2c(c1)CCCC2 (stereo not drawn)	-7	18	0.8	63*	-7
CCCCC(=Nc1ccc(N)cc1)C1=C(O)C(C(=O)OC)C(C)(C)CC1=O (stereo not drawn)	5	21	0.8	15	68*
O=C(Nc1cccs1)Nc1ccccc1Br	7	15	0.9	19	-1
c1ccc2c(c1)nc(N1CCOCC1)c1ccccc12	2	14	0.9	-3	-2
c1ccc(-c2cc(-c3nnc4n3N=C(c3ccc5ccccc5c3)CS4)[nH]n2)cc1	-59	4	1	5	55*
N#CCCN1CCN(S(=O)(=O)c2ccc(S(=O)(=O)NC3CCCC3)cc2)CC1	8	8	0.9	14	-4
Cc1nc2ccccc2nc1CN1CCC(CO)(CC2CCCCO2)CC1 (stereo not drawn)	7	9	0.9	4	69*
Cc1onc(-c2ccccc2Cl)c1C(=O)Nc1ccc(CN2CCCC2)cc1	12	0	1	-17	99*
CC1=NNC(=O)/C1=C\c1cn(-c2ccccc2)nc1-c1ccccc1	27	28	0.7	61	100*
Cc1cc([N+](=O)[O-])nn1Cc1ccc(C(=O)N/N=C/c2ccc(O)cc2O)cc1	-13	20	0.8	-5	95*
CC(C)N(Cc1nc(-c2ccccc2)no1)S(=O)(=O)c1ccccc1	0	14	0.9	14	7
CC(=O)Nc1ccccc1O	12	-2	1	-7	14
Cc1cccc(-n2c(SCC(=O)N3CCCC3)nc3n[nH]c(C)c3c2=N)c1	9	68*	0.3	-5	4
Cc1ccc(CN2CC(C(=O)Nc3nnc(SCc4c(Cl)cccc4Cl)s3)CC2=O)cc1 (stereo not drawn)	-38	40	0.6	-3	4
CC1Cc2ccccc2N1C(=O)CSc1nc2c(c(=O)n(C)c(=O)n2C)n1Cc1ccccc1 (stereo not drawn)	1	23	0.8	39	64*
